From ChEMBL document CHEMBL4477235, “Evolution of a Novel, Orally Bioavailable Series of PI3Kδ Inhibitors from an Inhaled Lead for the Treatment of Respiratory Disease” (J Med Chem, 2016)
pIC50: −log10 of the molar value. ≈ marks a conversion by molar mass, not a printed value. Where “and” joins values, the source holds several entries; their conditions need not be identical. Identical values can stand only once. Calls of active or inactive are those of the source. No cut-off for these calls is given here.

Experiments:
[1] = target: Tyrosine-protein kinase JAK2 (Homo sapiens, UniProt O60674); assay: Inhibition of JAK2 (unknown origin)
[2] = target: Mitogen-activated protein kinase 14 (Homo sapiens, UniProt Q16539); assay: Inhibition of P38alpha (unknown origin)
[3] = Half life in Sprague-Dawley rat at 1 mg/kg, iv by LC-MS/MS analysis; format: ADME, organism-based; settings: in vivo
How it was run: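 Male Sprague Dawley rats (n = 2/route), intravenous dose as a solution in DMSO/PEG200/water (5:45:50 v/v/v) at 2 mL/kg. Serial tail-vein blood sampling over 0–7 h. LC–MS/MS quantification of parent. Noncompartmental analysis.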

[4] = AUC(infinity) in Brown Norway rat acute OVA model of TH2-driven lung inflammation at 9 mg/kg, po pretreated for 30 mins followed by OVA challenge; format: ADME, organism-based; parameters: dose 9 mg/kg, route oral, time infinity; settings: in vivo
How it was run: (§1)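 Male Brown Norway rats weighing 250–300 g were sensitised intraperitoneally with 10 μg OVA plus 20 mg Al(OH)₃ in 1 mL on days 1 and 7. On day 21 or 28 they were challenged intratracheally with 0.2 mL OVA under isoflurane. Compound was dosed orally 30 min before challenge. Blood exposure was measured in the same animals, with the 1 h post-dose concentration also recorded.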

Albumin = Albumin (Homo sapiens, UniProt P02768); assay: Binding affinity to human serum albumin by HPLC analysis; format: ADME; settings: read-out: PB (converted)
[5] = AUC(infinity) in Wistar Han rat at 1 mg/kg; format: ADME, organism-based; parameters: dose 1 mg/kg, time infinity; settings: in vivo
[6] = Clearance in mouse liver microsomes at 0.5 uM measured up to 30 mins by LC-MS/MS analysis; format: ADME, Microsome; settings: 0.5 h
Aurora kinase A = Aurora kinase A (Homo sapiens, UniProt O14965); assay: Inhibition of Aurora A (unknown origin)
[7] = target: Choline/ethanolamine kinase (Homo sapiens, UniProt Q9Y259); assay: Inhibition of CHKB (unknown origin)
[8] = target: T1, Phosphatidylinositol 4,5-bisphosphate 3-kinase catalytic subunit delta isoform (Homo sapiens, UniProt O00329)
T1 sequence (O00329 whole entry): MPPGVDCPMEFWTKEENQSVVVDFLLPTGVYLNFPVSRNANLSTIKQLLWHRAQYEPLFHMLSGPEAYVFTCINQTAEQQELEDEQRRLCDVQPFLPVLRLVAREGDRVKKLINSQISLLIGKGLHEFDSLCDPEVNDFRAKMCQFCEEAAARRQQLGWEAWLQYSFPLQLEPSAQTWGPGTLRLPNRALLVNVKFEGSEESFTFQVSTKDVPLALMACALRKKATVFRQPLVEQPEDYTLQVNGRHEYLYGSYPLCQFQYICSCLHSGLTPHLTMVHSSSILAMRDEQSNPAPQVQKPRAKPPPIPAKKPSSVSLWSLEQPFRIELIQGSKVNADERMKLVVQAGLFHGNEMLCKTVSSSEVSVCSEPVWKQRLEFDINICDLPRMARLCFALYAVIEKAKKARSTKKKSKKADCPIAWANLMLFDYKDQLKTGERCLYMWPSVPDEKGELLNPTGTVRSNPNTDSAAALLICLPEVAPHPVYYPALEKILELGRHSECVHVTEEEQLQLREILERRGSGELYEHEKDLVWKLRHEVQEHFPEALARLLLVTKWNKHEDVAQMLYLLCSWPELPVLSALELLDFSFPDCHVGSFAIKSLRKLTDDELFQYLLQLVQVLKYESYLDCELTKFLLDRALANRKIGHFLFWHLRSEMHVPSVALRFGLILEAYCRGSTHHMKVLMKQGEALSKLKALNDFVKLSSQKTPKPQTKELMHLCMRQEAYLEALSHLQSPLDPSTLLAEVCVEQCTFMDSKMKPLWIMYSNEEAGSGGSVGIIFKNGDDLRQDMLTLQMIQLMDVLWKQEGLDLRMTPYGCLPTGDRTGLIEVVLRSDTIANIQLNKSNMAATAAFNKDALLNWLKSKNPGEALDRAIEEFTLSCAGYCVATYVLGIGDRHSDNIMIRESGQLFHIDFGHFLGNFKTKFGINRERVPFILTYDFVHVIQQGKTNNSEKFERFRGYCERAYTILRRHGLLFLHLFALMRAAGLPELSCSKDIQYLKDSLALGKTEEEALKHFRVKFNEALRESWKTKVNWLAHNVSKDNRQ

Rattus norvegicus = assay: Anti-inflammatory activity in Brown Norway rat acute OVA model of TH2-driven lung inflammation assessed as protection against eosinophil recruitment in bronchoalveolar lavage fluid at 9 mg/kg, po pretreated for 30 mins followed by OVA challenge by DAPI staining based flow cytometry; format: functional, organism-based
How it was run: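 Male Brown Norway rats (250–300 g) sensitized i.p. with 10 μg OVA plus 20 mg Al(OH)₃ on days 1 and 7. Oral compound given 30 min before intratracheal OVA challenge on day 21 or 28, under isoflurane. BAL taken 48 h post-challenge. Leucocytes counted by flow cytometry, gated on FSC/SSC, with DAPI+ dead cells excluded.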

[9] = target: Glycogen synthase kinase-3 beta (Homo sapiens, UniProt P49841); assay: Inhibition of GSK3beta (unknown origin)
[10] = Kinetic solubility in phosphate buffered saline at pH 7.4 after 1 hr by chemiluminescent nitrogen detection method; format: physicochemical; settings: read-out: Kinetic_solubility
How it was run: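 The sample was then filtered, and the filtrate was quantified by calibrated flow-injection chemiluminescent nitrogen detection. Standard error was ±30 µM, and the upper limit was 500 µM from the 10 mM stock.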

[11] = Drug uptake in blood of Brown Norway rat acute OVA model of TH2-driven lung inflammation at 9 mg/kg, po pretreated for 30 mins followed by OVA challenge measured 1 hr post dose; format: ADME, organism-based; settings: read-out: Drug uptake
How it was run: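 Sensitized Brown Norway rats given oral compound 30 min before intratracheal OVA challenge. Blood concentration taken 1 h after dosing, i.e. 30 min after challenge.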

Aurora kinase B = Aurora kinase B (Homo sapiens, UniProt Q96GD4); assay: Inhibition of Aurora B (unknown origin)
Sphingosine kinase 1 = Sphingosine kinase 1 (Homo sapiens, UniProt Q9NYA1); assay: Inhibition of SPHK1 (unknown origin)
[12] = target: Tyrosine-protein kinase ITK/TSK (Homo sapiens, UniProt Q08881); assay: Inhibition of ITK (unknown origin)
[13] = target: 3',5'-cyclic-AMP phosphodiesterase 4B (Homo sapiens, UniProt Q07343); assay: Inhibition of PDE4B (unknown origin)
[14] = target: Inhibitor of nuclear factor kappa-B kinase subunit alpha (Homo sapiens, UniProt O15111); assay: Inhibition of IKK1 (unknown origin)
[15] = AUC(infinity) in Brown Norway rat acute OVA model of TH2-driven lung inflammation at 3 mg/kg, po pretreated for 30 mins followed by OVA challenge; format: ADME, organism-based; parameters: dose 3 mg/kg, time infinity, route oral; settings: in vivo; how it was run: as §1
[16] = Fraction unbound in Brown Norway rat acute OVA model of TH2-driven lung inflammation at 3 mg/kg, po pretreated for 30 mins followed by OVA challenge measured 1 hr post dose by HPLC analysis; format: ADME, organism-based; settings: in vivo
How it was run: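 Unbound concentration at 1 h post-dose estimated by an internal algorithm from binding to HPLC columns coated with HSA and α-glycoprotein.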

[17] = target: T1, Phosphatidylinositol 4,5-bisphosphate 3-kinase catalytic subunit delta isoform; remark: listed apart in the source

Chain of Choline/ethanolamine kinase (Q9Y259 whole entry, canonical isoform): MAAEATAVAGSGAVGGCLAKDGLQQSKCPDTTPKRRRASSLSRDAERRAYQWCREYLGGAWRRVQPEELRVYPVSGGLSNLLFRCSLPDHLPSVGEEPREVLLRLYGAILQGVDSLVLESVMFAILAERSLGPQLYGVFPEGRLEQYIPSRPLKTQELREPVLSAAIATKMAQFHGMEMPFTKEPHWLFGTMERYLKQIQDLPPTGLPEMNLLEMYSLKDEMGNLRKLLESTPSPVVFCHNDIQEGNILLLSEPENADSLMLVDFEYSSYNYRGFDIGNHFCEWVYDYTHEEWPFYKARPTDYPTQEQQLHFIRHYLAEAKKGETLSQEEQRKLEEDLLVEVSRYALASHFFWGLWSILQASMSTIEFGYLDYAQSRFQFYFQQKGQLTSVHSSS
Chain of 3',5'-cyclic-AMP phosphodiesterase 4B (Q07343 whole entry): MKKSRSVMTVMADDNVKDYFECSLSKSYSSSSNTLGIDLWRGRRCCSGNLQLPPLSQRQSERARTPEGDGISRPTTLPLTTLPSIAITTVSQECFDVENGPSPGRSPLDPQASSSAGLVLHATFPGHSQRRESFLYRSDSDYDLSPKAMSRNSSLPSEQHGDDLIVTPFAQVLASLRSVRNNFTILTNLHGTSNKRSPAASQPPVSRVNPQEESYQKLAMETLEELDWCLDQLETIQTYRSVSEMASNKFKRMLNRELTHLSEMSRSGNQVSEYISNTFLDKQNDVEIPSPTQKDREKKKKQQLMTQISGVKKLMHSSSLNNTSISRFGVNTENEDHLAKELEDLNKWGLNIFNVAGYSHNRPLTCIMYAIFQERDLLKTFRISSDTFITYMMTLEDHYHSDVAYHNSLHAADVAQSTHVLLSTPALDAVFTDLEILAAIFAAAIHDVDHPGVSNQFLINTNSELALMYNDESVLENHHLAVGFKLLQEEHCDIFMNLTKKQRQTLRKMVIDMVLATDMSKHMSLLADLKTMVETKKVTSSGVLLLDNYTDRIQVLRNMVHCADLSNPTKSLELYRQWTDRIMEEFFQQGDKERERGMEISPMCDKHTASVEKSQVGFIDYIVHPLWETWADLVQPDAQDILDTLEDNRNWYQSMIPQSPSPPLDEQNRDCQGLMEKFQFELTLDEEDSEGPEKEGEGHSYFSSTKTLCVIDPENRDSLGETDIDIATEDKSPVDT
Chain of Aurora kinase A (O14965 whole entry): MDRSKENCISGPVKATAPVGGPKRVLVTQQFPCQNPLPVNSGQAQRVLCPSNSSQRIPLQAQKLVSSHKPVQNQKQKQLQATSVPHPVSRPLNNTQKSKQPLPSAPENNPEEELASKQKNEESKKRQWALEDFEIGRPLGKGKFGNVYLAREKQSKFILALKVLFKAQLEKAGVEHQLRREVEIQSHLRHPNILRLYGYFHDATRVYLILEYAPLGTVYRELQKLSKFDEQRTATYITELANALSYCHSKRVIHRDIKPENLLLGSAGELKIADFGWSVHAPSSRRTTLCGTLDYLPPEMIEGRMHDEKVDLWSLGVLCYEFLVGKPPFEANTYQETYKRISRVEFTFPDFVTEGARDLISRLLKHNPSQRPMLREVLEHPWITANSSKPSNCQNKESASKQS
Chain of Aurora kinase B (Q96GD4 whole entry): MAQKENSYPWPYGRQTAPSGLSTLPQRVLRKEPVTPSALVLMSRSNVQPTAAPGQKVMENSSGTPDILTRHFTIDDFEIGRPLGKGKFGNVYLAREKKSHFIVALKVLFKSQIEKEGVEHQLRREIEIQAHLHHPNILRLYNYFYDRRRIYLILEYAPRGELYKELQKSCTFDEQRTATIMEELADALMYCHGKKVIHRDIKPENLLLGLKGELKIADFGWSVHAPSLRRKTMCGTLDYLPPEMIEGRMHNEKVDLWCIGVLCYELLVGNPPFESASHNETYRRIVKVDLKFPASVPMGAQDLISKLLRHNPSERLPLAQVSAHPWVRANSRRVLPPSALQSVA
Chain of Sphingosine kinase 1 (Q9NYA1 whole entry): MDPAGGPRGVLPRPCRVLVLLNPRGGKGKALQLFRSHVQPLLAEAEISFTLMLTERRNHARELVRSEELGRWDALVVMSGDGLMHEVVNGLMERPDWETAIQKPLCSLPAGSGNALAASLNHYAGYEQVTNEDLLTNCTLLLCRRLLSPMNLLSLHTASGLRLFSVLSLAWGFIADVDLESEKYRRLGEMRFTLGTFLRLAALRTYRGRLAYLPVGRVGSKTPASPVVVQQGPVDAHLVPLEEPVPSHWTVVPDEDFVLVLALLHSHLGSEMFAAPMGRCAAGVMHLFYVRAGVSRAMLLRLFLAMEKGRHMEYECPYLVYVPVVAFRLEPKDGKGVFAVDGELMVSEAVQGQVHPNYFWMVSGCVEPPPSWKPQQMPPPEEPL
Chain of Tyrosine-protein kinase ITK/TSK (Q08881 whole entry): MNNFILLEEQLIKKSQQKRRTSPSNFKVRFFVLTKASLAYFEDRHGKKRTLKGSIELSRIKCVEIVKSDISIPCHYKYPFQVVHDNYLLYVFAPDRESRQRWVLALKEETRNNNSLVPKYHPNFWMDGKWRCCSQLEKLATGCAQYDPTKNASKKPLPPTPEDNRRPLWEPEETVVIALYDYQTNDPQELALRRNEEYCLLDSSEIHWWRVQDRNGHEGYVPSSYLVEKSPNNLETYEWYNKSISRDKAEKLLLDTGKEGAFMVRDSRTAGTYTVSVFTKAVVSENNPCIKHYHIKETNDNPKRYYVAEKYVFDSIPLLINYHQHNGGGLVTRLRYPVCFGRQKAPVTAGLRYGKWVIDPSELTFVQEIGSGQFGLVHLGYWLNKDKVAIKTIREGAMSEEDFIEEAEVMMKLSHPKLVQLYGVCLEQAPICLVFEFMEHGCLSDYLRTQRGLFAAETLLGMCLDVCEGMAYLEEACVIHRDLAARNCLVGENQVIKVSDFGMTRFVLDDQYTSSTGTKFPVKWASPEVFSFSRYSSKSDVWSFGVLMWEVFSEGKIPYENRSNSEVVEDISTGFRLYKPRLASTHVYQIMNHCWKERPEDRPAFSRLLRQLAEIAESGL
Chain of Tyrosine-protein kinase JAK2 (O60674 whole entry): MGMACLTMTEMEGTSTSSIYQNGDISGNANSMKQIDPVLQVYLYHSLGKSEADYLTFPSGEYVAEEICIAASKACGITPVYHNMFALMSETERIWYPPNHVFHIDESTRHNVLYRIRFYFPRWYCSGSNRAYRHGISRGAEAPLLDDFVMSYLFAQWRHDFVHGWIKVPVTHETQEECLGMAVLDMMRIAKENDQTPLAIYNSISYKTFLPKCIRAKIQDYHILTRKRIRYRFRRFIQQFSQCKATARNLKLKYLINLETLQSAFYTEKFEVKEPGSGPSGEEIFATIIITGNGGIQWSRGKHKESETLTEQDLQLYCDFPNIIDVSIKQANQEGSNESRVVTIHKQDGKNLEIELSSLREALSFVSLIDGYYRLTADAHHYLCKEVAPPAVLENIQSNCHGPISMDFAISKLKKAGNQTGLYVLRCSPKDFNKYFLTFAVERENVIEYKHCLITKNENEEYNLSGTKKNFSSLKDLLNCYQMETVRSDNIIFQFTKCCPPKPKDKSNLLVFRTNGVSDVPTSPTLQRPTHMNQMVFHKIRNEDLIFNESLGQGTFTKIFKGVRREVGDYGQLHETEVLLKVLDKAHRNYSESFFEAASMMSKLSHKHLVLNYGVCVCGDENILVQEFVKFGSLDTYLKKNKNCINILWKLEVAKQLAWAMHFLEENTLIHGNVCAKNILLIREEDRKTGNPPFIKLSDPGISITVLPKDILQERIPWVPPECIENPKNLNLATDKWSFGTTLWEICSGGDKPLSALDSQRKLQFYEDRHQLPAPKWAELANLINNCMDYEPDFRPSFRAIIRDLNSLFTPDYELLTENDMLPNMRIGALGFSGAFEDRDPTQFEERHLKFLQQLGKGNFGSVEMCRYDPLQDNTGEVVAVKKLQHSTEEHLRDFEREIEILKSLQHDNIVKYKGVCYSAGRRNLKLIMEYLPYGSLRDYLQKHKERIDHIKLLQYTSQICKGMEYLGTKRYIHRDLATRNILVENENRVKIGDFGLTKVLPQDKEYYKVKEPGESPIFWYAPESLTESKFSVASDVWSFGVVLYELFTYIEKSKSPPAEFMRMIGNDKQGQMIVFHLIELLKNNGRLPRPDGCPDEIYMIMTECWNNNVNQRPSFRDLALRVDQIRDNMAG
Chain of Glycogen synthase kinase-3 beta (P49841 whole entry): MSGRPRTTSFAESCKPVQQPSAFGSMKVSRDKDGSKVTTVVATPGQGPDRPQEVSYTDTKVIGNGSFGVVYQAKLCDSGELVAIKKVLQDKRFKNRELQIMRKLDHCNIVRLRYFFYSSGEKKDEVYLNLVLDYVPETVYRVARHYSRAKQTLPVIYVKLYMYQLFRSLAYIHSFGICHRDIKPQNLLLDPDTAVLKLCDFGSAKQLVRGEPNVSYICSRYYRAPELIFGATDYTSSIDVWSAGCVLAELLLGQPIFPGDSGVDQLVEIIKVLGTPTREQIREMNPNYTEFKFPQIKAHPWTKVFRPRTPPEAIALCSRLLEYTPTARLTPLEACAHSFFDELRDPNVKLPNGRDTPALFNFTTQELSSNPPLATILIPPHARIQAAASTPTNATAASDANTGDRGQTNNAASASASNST
Chain of Mitogen-activated protein kinase 14 (Q16539 whole entry): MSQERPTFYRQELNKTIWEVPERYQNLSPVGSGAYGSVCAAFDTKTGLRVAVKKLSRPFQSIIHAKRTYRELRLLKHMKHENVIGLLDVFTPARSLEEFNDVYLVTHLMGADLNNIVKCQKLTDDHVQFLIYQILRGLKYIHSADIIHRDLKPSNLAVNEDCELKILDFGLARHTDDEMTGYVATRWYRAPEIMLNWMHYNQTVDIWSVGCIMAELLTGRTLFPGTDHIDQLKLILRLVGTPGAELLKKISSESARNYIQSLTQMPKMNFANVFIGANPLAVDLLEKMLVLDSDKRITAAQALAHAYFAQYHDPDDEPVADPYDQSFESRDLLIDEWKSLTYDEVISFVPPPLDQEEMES

- pIC50 [1]: < 5.00
- pIC50 [2]: < 5.00
- half-life [3]: 1.3 h
- AUC(0-inf) [4]: 2620 ng·h/mL
- fraction unbound (Albumin): 0.36
- AUC(0-inf) [5]: 673 ng·h/mL
- CLH [6]: < 0.5 mL/min/g
- pIC50 (Aurora kinase A): < 5.00
- pIC50 [7]: < 5.00
- pIC50 [8]: 6.60 to 6.80 and 6.60
- pIC50 [9]: < 5.00
- solubility kinetic at 1 h [10]: 185 µg/mL (≈ 400 µM)
- concentration at 1 h [11]: 1270 nM
- pIC50 (Aurora kinase B): < 5.00
- pIC50 (Sphingosine kinase 1): < 5.00
- pIC50 [12]: < 5.00
- pIC50 [13]: < 5.00
- pIC50 [14]: < 5.00
- AUC(0-inf) [15]: 454 ng·h/mL
- Drug uptake(free) [16]: 0.032 µM
- pIC50 [17]: 6.80
Structure (SMILES): COc1ncc(-c2cc3c(c(NC(=O)CN4CCOCC4)c2)COC3)cc1NS(C)(=O)=O
- Activity (Rattus norvegicus): inactive
